{"data": "Assay results from different studies", "KIT autoinhibited": "Mast/stem cell growth factor receptor Kit, autoinhibited (KIT, Homo sapiens, UniProt P10721)", "KIT": "Mast/stem cell growth factor receptor Kit (KIT, Homo sapiens, UniProt P10721)", "KIT T670I/V559D": "Mast/stem cell growth factor receptor Kit (KIT, Homo sapiens, UniProt P10721, T670I/V559D)", "note": "Compare with care: the assays were run in different laboratories."}
{"SMILES": "CC#CC(=O)N1CCC[C@H]1c1nc(-c2ccc(C(=O)Nc3ccccn3)cc2)c2c(N)nccn12", "target": "Mast/stem cell growth factor receptor Kit (KIT, Homo sapiens, UniProt P10721, L576P)", "effect on": "enzyme activity", "mode": "inhibitor", "concentration": "1 µM", "endpoint": "inhibition", "value": "13%"}
{"SMILES": "C1=C/COCc2cc(ccc2OCCN2CCCC2)Nc2nccc(n2)-c2cccc(c2)COC/1", "target": "KIT autoinhibited", "effect on": "binding", "concentration": "0.1 µM", "endpoint": "remaining binding", "value": "17%"}
{"SMILES": "C[C@H]1CC[C@H](n2c3cnccc3c3cnc(Nc4ccc5c(n4)CCN(C(=O)CO)C5)nc32)CC1", "target": "Mast/stem cell growth factor receptor Kit (KIT, Homo sapiens, UniProt P10721, A829P)", "effect on": "cell-free assay", "concentration": "1 µM", "endpoint": "remaining signal", "value": "36%"}
{"SMILES": "CCCCC(=O)Nc1ccc(-c2ccc3ncn(CCC)c(=O)c3c2)cn1", "target": "KIT autoinhibited", "effect on": "binding", "technique": "competition with immobilised ligand", "concentration": "0.5 µM", "endpoint": "remaining binding", "value": "97%"}
{"SMILES": "Cc1ccc(NC(=O)c2ccnc(C(F)(F)F)c2)cc1-c1cc(OCCO)nc(N2CCOCC2)c1", "target": "Mast/stem cell growth factor receptor Kit (KIT, Homo sapiens, UniProt P10721, V559D/V654A)", "effect on": "binding", "concentration": "1 µM", "endpoint": "remaining binding", "value": "91%"}
{"SMILES": "C=CC(=O)N1CCC([C@@H]2CCNc3c(C(N)=O)c(-c4ccc(Oc5ccccc5)cc4)nn32)CC1", "target": "KIT", "effect on": "enzyme activity", "mode": "inhibitor", "concentration": "1 µM", "endpoint": "inhibition", "value": "17%"}
{"SMILES": "C#Cc1cnc(Nc2ccnc(CO)c2)nc1Nc1ccccc1S(C)(=O)=NC#N (stereo not drawn)", "target": "KIT T670I/V559D", "effect on": "cell-free assay", "concentration": "1 µM", "endpoint": "remaining signal", "value": "79%"}
{"SMILES": "N#Cc1ccc(NC(=O)Nc2ccccc2)cc1", "target": "KIT T670I/V559D", "effect on": "cell-free assay", "technique": "competition with immobilised ligand", "concentration": "25 µM", "endpoint": "remaining binding", "value": "57%"}
{"SMILES": "COc1ccc2[nH]c3c4[nH]c5ccc(OC)cc5c4c4c(c3c2c1)C(=O)NC4=O", "target": "Mast/stem cell growth factor receptor Kit (KIT, Homo sapiens, UniProt P10721, V559D)", "effect on": "binding", "concentration": "1 µM", "endpoint": "remaining binding", "value": "9%"}
{"SMILES": "COc1ccc2oc(-c3ccc4nc(N)oc4c3)c/c(=N\\c3ccccc3NC(=O)CCN)c2c1", "target": "Mast/stem cell growth factor receptor Kit (KIT, Homo sapiens, UniProt P10721, V654A)", "effect on": "cell-free assay", "concentration": "1 µM", "endpoint": "remaining signal", "value": "102%"}
{"SMILES": "CN1CCN(C(=O)c2ccc(NC(=O)Nc3ccc(N(C)c4ccnc(Nc5ccc(CS(C)(=O)=O)cc5)n4)cc3)cc2)CC1", "target": "KIT", "effect on": "binding", "technique": "competition with immobilised ligand", "concentration": "1 µM", "endpoint": "remaining binding", "value": "0%"}
{"SMILES": "CO[C@@H]1[C@H](N(C)C(=O)c2ccccc2)C[C@H]2O[C@]1(C)n1c3ccccc3c3c4c(c5c6ccccc6n2c5c31)C(=O)NC4", "target": "Mast/stem cell growth factor receptor Kit (KIT, Homo sapiens, UniProt P10721, D816V)", "effect on": "enzyme activity", "mode": "inhibitor", "concentration": "1 µM", "endpoint": "inhibition", "value": "96%"}
